Test results taken from article PMC9906001 (Pulmonary Circulation, 2023).
Several values for one entry are separate records, joined by “and”; a condition that tells them apart may be missing. Identical values can stand only once. Like-named read-outs stand apart in the source and are kept apart here.

Tests used:
[1] = test system: Japanese patients with pulmonary arterial hypertension; details: lowest value among 5, 15, or 30 min after inhalation at Week 12, IBUKI study; cited from earlier work
[2] = test system: Japanese patients with pulmonary arterial hypertension; experiment: Hemodynamic measurements by right heart catheterization; format: in vivo, human
How it was run: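 RHC at baseline and Week 12, pre-inhalation and 15 and 30 min after inhaling test compound (6 µg/breath, starting 3 breaths four times daily). CO by thermodilution or indirect Fick per site, with the same method per patient. PVR = (mPAP−PAWP)/CO; PVRI = (mPAP−PAWP)/cardiac index (CO/BSA). Lower of 15/30-min PVRI taken as Week-12 "best". Significance: 95% CI of mean change excluding 0.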

[3] = test system: Japanese patients with pulmonary arterial hypertension; experiment: NT-proBNP levels; format: in vivo, human
How it was run: (§1)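 Multicentre, non-randomised, single-arm study: 12-week main period plus 40-week extension. Nebulised test compound given as 0.6 mg/mL at 6 µg/breath, starting 3 breaths (18 µg)/session four times daily. Patients 18–75 y with PAH; stable background ERA/PDE5 inhibitor/sGC stimulator allowed; no other prostacyclin-pathway drugs. Secondary endpoints reported as change from baseline.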

[4] = test system: Japanese patients with pulmonary arterial hypertension; experiment: Time to clinical worsening; format: in vivo, human
How it was run: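 Clinical worsening was defined as death, transplantation, hospitalisation for worsening PAH, or start of additional PAH-specific therapy. Followed during the 12-week main and 40-week long-term periods of open-label nebulised test compound (6 µg/breath, starting 3 breaths/session four times daily), in addition to background ERA and/or PDE5 inhibitor/sGC stimulator.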

[5] = Plasma pharmacokinetics in Japanese PAH patients; format: in vivo, human
[6] = 54 μg inhaled, non-Japanese PAH patients; cited from earlier work
[7] = Plasma pharmacokinetics in Japanese healthy adults, single inhalation; format: in vivo, human; details: 18 and 36 μg inhaled
[8] = test system: Japanese patients with pulmonary arterial hypertension; experiment: WHO functional class; format: in vivo, human
How it was run: as §1

[9] = test system: Japanese patients with pulmonary arterial hypertension; experiment: Quality of life, Minnesota Living with Heart Failure questionnaire; format: in vivo, human
How it was run: as §1

[10] = test system: Japanese patients with pulmonary arterial hypertension; experiment: 6-minute walking distance and Borg Dyspnea Score; format: in vivo, human
How it was run: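 Single-arm, open-label study: test compound nebulised at 6 µg/breath from a 0.6 mg/mL solution, started at 3 breaths (18 µg)/session four times daily. Peak 6MWD taken 10–60 min after inhalation, trough 6MWD at least 4 h post-inhalation. Borg score was a secondary endpoint. Change from baseline; significance taken as a two-sided 95% CI excluding 0.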

[11] = test system: Japanese patients with pulmonary arterial hypertension; experiment: Safety: adverse events and safety parameters over 52 weeks; format: in vivo, human
How it was run: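 Over the 52 weeks of nebulised test compound (6 µg/breath, starting 3 breaths four times daily), AEs were coded by MedDRA v24.0 preferred term. Monitoring covered clinical laboratory tests, blood pressure, pulse, SpO2, ECG, chest X-ray, pulmonary function, arterial blood gas and body weight. Safety set: patients who received at least one dose.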

[12] = test system: Japanese patients with pulmonary arterial hypertension; details: baseline to week 16, study of selexipag in Japan; cited from earlier work
[13] = Week 12, 15 min post-inhalation, n = 17
[14] = Week 12, 30 min post-inhalation, n = 17
[15] = Week 12, post-inhalation best, n = 17
[16] = Week 12, pre-inhalation (trough treprostinil level), n = 17
[17] = Week 12, pre-inhalation, n = 17
[18] = human, plasma, inhaled or intranasal, 54 ug
[19] = over 52 weeks, n = 17, listed as treprostinil

CC#CCC(C)[C@H](O)/C=C/[C@@H]1[C@H]2C/C(=C/CCCC(=O)O)C[C@H]2C[C@H]1O (stereo partly drawn) [iloprost]
Best change from baseline in mPAP [1]: −6.75 mmHg

CCCCC[C@H](O)CC[C@@H]1[C@H]2Cc3cccc(OCC(=O)O)c3C[C@H]2C[C@H]1O [inhaled treprostinil, Treprostinil]
Best change from baseline in PVRI at Week 12 ([2]; 13 patients receiving a combination of an ERA and a PDE5 inhibitor/sGC stimulator): −36.7 ± 25.0%
CO [2, 13]: 4.9 ± 1.6 L/min
Cardiac index [2, 13]: 3.0 ± 0.9 L/min/m^2
PAWP [2, 13]: 9.4 ± 4.2 mmHg
PVR [2, 13]: 4.5 ± 1.8 Wood units
PVRI [2, 13]: 7.4 ± 2.8 Wood units·m^2
SVR [2, 13]: 17.8 ± 6.5 Wood units
SVRI [2, 13]: 28.8 ± 9.5 Wood units·m^2
SvO2 [2, 13]: 71.3 ± 5.6%
mPAP [2, 13]: 30.5 ± 10.1 mmHg
mRAP [2, 13]: 4.5 ± 3.1 mmHg
CO [2, 14]: 5.0 ± 1.5 L/min
Cardiac index [2, 14]: 3.0 ± 0.9 L/min/m^2
PAWP [2, 14]: 8.9 ± 3.9 mmHg
PVR [2, 14]: 4.4 ± 2.0 Wood units
PVRI [2, 14]: 7.3 ± 3.1 Wood units·m^2
SVR [2, 14]: 17.7 ± 6.2 Wood units
SVRI [2, 14]: 28.7 ± 9.2 Wood units·m^2
SvO2 [2, 14]: 70.0 ± 5.8%
mPAP [2, 14]: 30.1 ± 10.3 mmHg
mRAP [2, 14]: 4.8 ± 3.3 mmHg
CO [2, 15]: 5.1 ± 1.7 L/min
Cardiac index [2, 15]: 3.1 ± 0.9 L/min/m^2
PAWP [2, 15]: 8.5 ± 4.0 mmHg
PVR [2, 15]: 4.2 ± 1.9 Wood units
PVRI [2, 15]: 6.9 ± 2.9 Wood units·m^2
SVR [2, 15]: 17.5 ± 6.4 Wood units
SVRI [2, 15]: 28.4 ± 9.4 Wood units·m^2
SvO2 [2, 15]: 71.5 ± 5.5%
mPAP [2, 15]: 29.8 ± 9.9 mmHg
mRAP [2, 15]: 4.4 ± 3.0 mmHg
Change from baseline in PVR [2, 16]: −19.6 ± 26.8%
Change from baseline in PVRI [2, 16]: −19.2 ± 26.8%
Change from baseline in mPAP [2, 16]: −4.0 ± 6.1 mmHg
CO [2, 17]: 4.6 ± 1.3 L/min
Cardiac index [2, 17]: 2.8 ± 0.8 L/min/m^2
PAWP [2, 17]: 8.8 ± 4.1 mmHg
PVR [2, 17]: 5.7 ± 2.2 Wood units
PVRI [2, 17]: 9.3 ± 3.1 Wood units·m^2
SVR [2, 17]: 19.5 ± 6.2 Wood units
SVRI [2, 17]: 31.7 ± 8.7 Wood units·m^2
SvO2 [2, 17]: 71.2 ± 5.3%
mPAP [2, 17]: 34.1 ± 9.8 mmHg
mRAP [2, 17]: 5.0 ± 3.5 mmHg
Best change from baseline in PVRI at Week 12 ([2]; one patient who was treatment-naïve): −54.7%
% Change from baseline to Week 12 in CO ([2]; post-inhalation best, n = 17): 18.3 ± 20.0 (8.0 to 28.6) %
% Change from baseline to Week 12 in PAWP ([2]; post-inhalation best, n = 17): 24.2 ± 60.9 (−7.1 to 55.5) %
% Change from baseline to Week 12 in PVR ([2]; post-inhalation best, n = 17): −39.7 ± 25.6 (−52.9 to −26.5) %
% Change from baseline to Week 12 in PVRI (primary endpoint) ([2]; post-inhalation best, n = 17): −39.4 ± 25.5 (−52.6 to −26.3) %
% Change from baseline to Week 12 in SVR ([2]; post-inhalation best, n = 17): −15.3 ± 24.0 (−27.7 to −3.0) %
% Change from baseline to Week 12 in SVRI ([2]; post-inhalation best, n = 17): −14.8 ± 24.4 (−27.4 to −2.3) %
% Change from baseline to Week 12 in SvO2 ([2]; post-inhalation best, n = 17): 2.7 ± 5.8 (−0.3 to 5.7) %
% Change from baseline to Week 12 in cardiac index ([2]; post-inhalation best, n = 17): 17.8 ± 20.3 (7.3 to 28.2) %
% Change from baseline to Week 12 in mPAP ([2]; post-inhalation best, n = 17): −21.7 ± 19.7 (−31.9 to −11.6) %
% Change from baseline to Week 12 in mRAP ([2]; post-inhalation best, n = 17): −0.3 ± 57.0 (−31.9 to 31.2) %
Change from baseline to Week 12 in PVR ([2]; post-inhalation best, n = 17): −2.9 ± 2.0 (−4.0 to −1.9) Wood units
Change from baseline to Week 12 in PVRI ([2]; post-inhalation best, n = 17): −4.7 ± 3.0 (−6.2 to −3.1) Wood units·m^2
Change from baseline to Week 12 in SVR ([2]; post-inhalation best, n = 17): −3.3 ± 4.4 (−5.6 to −1.1) Wood units
Change from baseline to Week 12 in SVRI ([2]; post-inhalation best, n = 17): −5.3 ± 7.3 (−9.1 to −1.5) Wood units·m^2
Change from baseline to Week 12 in mPAP ([2]; post-inhalation best, n = 17): −8.3 ± 6.8 (−11.8 to −4.8) mmHg
Best change from baseline in PVRI at Week 12 ([2]; three patients receiving an ERA): −46.0 ± 35.1%
Mean change from baseline in NT-proBNP level ([3]; Week 6): -34.6 ± 100.0 pg/mL
Mean change from baseline in NT-proBNP level ([3]; Week 12): -35.5 ± 165.5 pg/mL
Mean change from baseline in NT-proBNP level ([3]; Week 52): -77.1 ± 194.1 pg/mL
Add-on therapy with a PDE5 inhibitor/sGC stimulator ([4]; long-term treatment period, patients who had been receiving an ERA): two patients
Needed additional PAH-specific therapy ([4]; main treatment period (12 weeks)): no patient
Death, transplantation, or hospitalization due to worsening PAH ([4]; throughout the 52 weeks): no patient
MRT [5, 18]: 55.8 ± 10.2 min
Vd/F [5, 18]: 76.7 ± 52.2 L
k el [5, 18]: 0.000272 s⁻¹
Time detectable in the plasma after inhalation ([5]; nine breaths (54 μg) four times daily): approximately 4 h
Geometric mean C max [6]: 1.02 ng/mL
Mean C max, Japanese vs non-Japanese healthy adults [7]: 1.2 fold
WHO functional class improved ([8]; Week 12): four
WHO functional class I ([8]; Week 12 (n = 17)): 1 (5.9) n (%)
WHO functional class II ([8]; Week 12 (n = 17)): 13 (76.5) n (%)
WHO functional class III ([8]; Week 12 (n = 17)): 3 (17.6) n (%)
WHO functional class I ([8]; Week 52 (n = 16)): 2 (12.5) n (%)
WHO functional class II ([8]; Week 52 (n = 16)): 12 (75.0) n (%)
WHO functional class III ([8]; Week 52 (n = 16)): 2 (12.5) n (%)
WHO functional class shift II -> I ([8]; baseline to Week 12 (n = 17)): 1 (5.9) n (%)
WHO functional class shift II -> II ([8]; baseline to Week 12 (n = 17)): 10 (58.8) n (%)
WHO functional class shift III -> II ([8]; baseline to Week 12 (n = 17)): 3 (17.6) n (%)
WHO functional class shift III -> III ([8]; baseline to Week 12 (n = 17)): 3 (17.6) n (%)
WHO functional class shift II -> I ([8]; baseline to Week 52 (n = 16)): 2 (12.5) n (%)
WHO functional class shift II -> II ([8]; baseline to Week 52 (n = 16)): 9 (56.3) n (%)
WHO functional class shift III -> II ([8]; baseline to Week 52 (n = 16)): 3 (18.8) n (%)
WHO functional class shift III -> III ([8]; baseline to Week 52 (n = 16)): 2 (12.5) n (%)
Deterioration of WHO functional class ([8]; throughout the 52 weeks): no patient
Mean change from baseline in MLWHF global score ([9]; Week 12): −6.6 ± 12.1
Mean change from baseline in MLWHF global score ([9]; Week 52): −5.8 ± 13.4
Mean change from baseline in trough 6MWD ([10]; Week 12): +17.8 ± 35.5 m
Change from baseline in Borg Dyspnea Score ([10]; Weeks 6, 12, and 52): No significant changes
AE related to treprostinil: cough ([11]; 52-week period): 47.1%
AE related to treprostinil: headache ([11]; 52-week period): 58.8%
AE related to treprostinil: hot flush ([11]; 52-week period): 23.5%
AE related to treprostinil: throat irritation ([11]; 52-week period): 29.4%
Intensity of AEs ([11]; all AEs, 52-week period): mild‐moderate intensity
Tolerability ([11]; four times daily in Japanese patients with PAH): well tolerated
AE related to treprostinil: Blood pressure decreased ([11]; over 52 weeks, n = 17): 2 (11.8) n (%)
AE related to treprostinil: Diarrhoea ([11]; over 52 weeks, n = 17): 2 (11.8) n (%)
AE related to treprostinil: Dizziness ([11]; over 52 weeks, n = 17): 2 (11.8) n (%)
AE related to treprostinil: Head discomfort ([11]; over 52 weeks, n = 17): 3 (17.6) n (%)
AE related to treprostinil: Hot flush ([11]; over 52 weeks, n = 17): 4 (23.5) n (%)
AE related to treprostinil: Nausea ([11]; over 52 weeks, n = 17): 3 (17.6) n (%)
AE related to treprostinil: Oropharyngeal discomfort ([11]; over 52 weeks, n = 17): 3 (17.6) n (%)
AE related to treprostinil: Oropharyngeal pain ([11]; over 52 weeks, n = 17): 2 (11.8) n (%)
AE related to treprostinil: Pyrexia ([11]; over 52 weeks, n = 17): 2 (11.8) n (%)
AE related to treprostinil: cough ([11]; over 52 weeks, n = 17): 8 (47.1) n (%)
AE related to treprostinil: headache ([11]; over 52 weeks, n = 17): 10 (58.8) n (%)
AE related to treprostinil: throat irritation ([11]; over 52 weeks, n = 17): 5 (29.4) n (%)
Deaths ([11]; over 52 weeks, n = 17): no deaths
Deaths [11, 19]: 0 n (%)
Total patients with at least one AE [11, 19]: 17 n (%) and 17 (100.0) n (%)
Total patients with at least one AE related to treprostinil [11, 19]: 17 n (%) and 17 (100.0) n (%)

CC(C)N(CCCCOCC(=O)NS(C)(=O)=O)c1cnc(-c2ccccc2)c(-c2ccccc2)n1 [selexipag]
Change from baseline in mPAP [12]: −3.1 mmHg
